Screening results deposited in PubChem by several laboratories.
PostGolgi yeast – growth inhibition of a yeast mutant, post-Golgi transport screen | post-Golgi transport phenotypic cell assay | AID 739 | inhibition, % at 10 µM | hit rate 0.9% among 98,000;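 also: yeast cells grown in 1536-well plates; yeast grown about 18 h at 30C before absorbance read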
Ecoli tolC – growth inhibitors of E. coli BW25113 tolC mutant; OD615; growth inhibition, % at 10 µM (by protocol); hit rate 2.2% among 65,000;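 active = growth inhibition at or above a cutoff equal to the mean over every tested compound plus 3 SD, cut at about 60% in these data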;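 also: growth measured after 20 h incubation at 37 °C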
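Test system: E. coli BW25113 ΔtolC::kan bacteria; incubation: 37 °C, 20 h exposure; medium: LB broth supplemented with 50 µg/mL kanamycin; read-out basis: percent growth inhibition; signal: A615 absorbance measurement; compound: 10 µM final, single dose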
PostGolgi ctrl – inhibits growth of the yeast control strain; hit rate 5% among 98,000; inhibition, % at 10 µM; AID 738; efflux-deficient yeast background strain, growth absorbance A615, 16 h
PLAP activator – activators of human placental alkaline phosphatase; hit rate 1.2% among 96,000; purified PLAP enzyme, luminescent substrate read-out; active compounds read high; AID 696; activation fold at 20 µM; in the data active = activation fold above about 2
Target sequence (P05187 whole entry, looked up): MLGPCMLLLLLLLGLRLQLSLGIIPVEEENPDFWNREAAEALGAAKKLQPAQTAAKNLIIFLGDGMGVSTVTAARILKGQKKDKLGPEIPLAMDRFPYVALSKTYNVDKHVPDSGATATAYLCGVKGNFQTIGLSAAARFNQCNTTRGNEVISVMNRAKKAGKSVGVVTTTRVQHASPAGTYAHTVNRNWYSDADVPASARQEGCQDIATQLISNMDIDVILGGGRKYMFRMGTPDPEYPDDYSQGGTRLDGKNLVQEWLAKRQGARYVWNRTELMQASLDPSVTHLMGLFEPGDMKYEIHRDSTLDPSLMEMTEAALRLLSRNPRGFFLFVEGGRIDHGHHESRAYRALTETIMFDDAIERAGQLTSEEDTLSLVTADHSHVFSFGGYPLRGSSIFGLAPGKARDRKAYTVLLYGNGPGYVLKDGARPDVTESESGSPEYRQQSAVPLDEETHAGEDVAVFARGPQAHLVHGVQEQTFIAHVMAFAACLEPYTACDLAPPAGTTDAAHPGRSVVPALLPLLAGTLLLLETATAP
Ecoli WT expand – growth inhibitors of E. coli BW25113 wild type | OD600 absorbance | growth inhibition, % at 100 µM | hit rate 0.15% among 98,000 | AID 710;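 active = growth inhibition above about 50% at one test dose, limit read from the data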;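 also: growth measured after 20 h incubation at 37 °C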
An asterisk follows results filed as active. A selection: hits, their analogues and other compounds. The true share with any hit is near 7.2%. Rule as the data show it, unless noted: active = inhibition above about 30%; inactive = the rest.

Screening CC(=O)Nc1nonc1NC(=O)CSc1ncn[nH]1 returned PostGolgi yeast -0.9, Ecoli tolC -21.4, PostGolgi ctrl 7.6, PLAP activator 1.4 and Ecoli WT expand -4.0.
`Cc1ccc(-n2ncc3c(NCc4ccc5c(c4)OCO5)ncnc32)c(C)c1` gave PostGolgi yeast 4.1, Ecoli tolC 4.3, PostGolgi ctrl 38.0* and Ecoli WT expand -19.0.
O=C(CN(C(=O)CSc1nc2ccccc2o1)c1cccc(F)c1)NC1CCCCC1 was read as PostGolgi yeast 1.8, PostGolgi ctrl 7.0, PLAP activator 1 and Ecoli WT expand 4.0.
For Cn1c(C(O)c2ccc3c(c2)OCO3)nc2ccccc21 (stereo not drawn) the results were PostGolgi yeast 0.9, Ecoli tolC 0.6, PostGolgi ctrl -0.2, PLAP activator 1.4 and Ecoli WT expand 4.0.
CC(NC(=O)Cc1cccs1)C(c1cccs1)N1CCN(c2ccccc2F)CC1 (stereo not drawn) was read as PostGolgi yeast 5.7, Ecoli tolC 25.6, PostGolgi ctrl 35.7*, PLAP activator 0.9 and Ecoli WT expand -11.0.
Screening Cc1cc(C(C)(C)C)ccc1OCCN1CCCC1 returned PostGolgi yeast 66.8*, PostGolgi ctrl 29.1, PLAP activator 1.4 and Ecoli WT expand 9.0.
`Cc1cccc(N(C)C(=O)c2cc3cc4ccc(C)cc4nc3o2)c1` gave PostGolgi yeast 1.3, Ecoli tolC 96.3*, PostGolgi ctrl 10.7, PLAP activator 1.3 and Ecoli WT expand -10.0.
For CN1CCN(c2ccc(Cl)cc2NC(=O)C2COc3ccccc3O2)CC1 (stereo not drawn) the results were PostGolgi yeast -2.8, Ecoli tolC 7.7, PostGolgi ctrl 30.2*, PLAP activator 1.5 and Ecoli WT expand -8.0.
For CCNc1nc2c(c(=O)n(Cc3ccccc3)c(=O)n2C)n1Cc1ccccc1 the results were PostGolgi yeast -1.1, Ecoli tolC 33.3, PostGolgi ctrl 30.4*, PLAP activator 1.6 and Ecoli WT expand -6.0.
For O=C(COc1cccc2ccccc12)N1c2ccccc2CCc2ccccc21 the results were PostGolgi yeast 17.7, PostGolgi ctrl 32.3*, PLAP activator 1.3 and Ecoli WT expand -17.0.
Screening Cc1ccccc1Cn1cc(NC(=O)c2noc3c2CC(C(C)(C)C)CC3)cn1 (stereo not drawn) returned PostGolgi yeast 3.6, Ecoli tolC -5.0, PostGolgi ctrl 1.8, PLAP activator 1 and Ecoli WT expand 2.0.
For CCOc1ccccc1NC1c2ccccc2C(=O)N1c1ccc(C)cn1 (stereo not drawn) the results were PostGolgi yeast -13.8, Ecoli tolC 13.1, PostGolgi ctrl 32.8*, PLAP activator 0.7 and Ecoli WT expand -4.0.
COc1cc(NS(=O)(=O)c2ccc(NC(C)=O)cc2)nc(OC)n1 was read as PostGolgi yeast 4.4, PostGolgi ctrl 21.3, PLAP activator 1.1 and Ecoli WT expand -8.0.
Screening O=C(NCC1CCCO1)C1CCC(CNS(=O)(=O)c2ccccc2)CC1 (stereo not drawn) returned PostGolgi yeast -7.8, Ecoli tolC -5.6, PostGolgi ctrl 0.5, PLAP activator 1 and Ecoli WT expand 0.0.
`COCCOC(=O)c1c(C)oc2ccc(NS(=O)(=O)c3ccccc3)cc12` gave PostGolgi yeast -6.0, Ecoli tolC 35.0, PostGolgi ctrl 14.1, PLAP activator 1.2 and Ecoli WT expand -1.0.
Screening O=C(c1ccco1)N1CCN(c2ccc(Cl)cc2)CC1 returned PostGolgi yeast -2.8, Ecoli tolC 11.3, PostGolgi ctrl 7.4, PLAP activator 0.9 and Ecoli WT expand -1.0.
Cc1csc(SCC(=O)NC(=O)NCc2ccccc2)n1 was read as PostGolgi yeast 6.2, Ecoli tolC -0.3, PostGolgi ctrl 41.9*, PLAP activator 0.9 and Ecoli WT expand 6.0.
For N#Cc1c2n(c3c(=O)n(Cc4ccccc4)cnc13)CCCC2 the results were PostGolgi yeast -0.3, Ecoli tolC 7.2, PostGolgi ctrl 6.5, PLAP activator 1.1 and Ecoli WT expand 4.0.
Screening CC(c1nnc(SCC(=O)N2CCc3ccccc32)n1-c1ccc(Cl)cc1)N(C)C (stereo not drawn) returned PostGolgi yeast -3.5, PostGolgi ctrl 16.0, PLAP activator 1.4 and Ecoli WT expand 3.0.
Screening O=C(Nc1cc(Cl)cc(Cl)c1)c1cccc(OC(F)F)c1 returned PostGolgi yeast 59.4*, PostGolgi ctrl 33.3*, PLAP activator 0.4 and Ecoli WT expand 28.0.
`COc1ccc(/C=N/Nc2nc3ccccc3o2)cc1O` gave PostGolgi yeast 3.2, PostGolgi ctrl 1.8, PLAP activator 2.1* and Ecoli WT expand 1.0.
For Cc1ccc2nc(SCC(=O)NC(=O)NCc3ccco3)[nH]c2c1 the results were PostGolgi yeast -5.0, Ecoli tolC -4.0, PostGolgi ctrl 5.8, PLAP activator 2* and Ecoli WT expand 4.0.
Screening COc1ccc(S(=O)(=O)N(CCc2ccccc2)CC(=O)O)cc1C returned PostGolgi yeast -3.8, PostGolgi ctrl -2.8, PLAP activator 1.8 and Ecoli WT expand -7.0.
Screening Cn1c(C(=O)N2CCN(c3ccccn3)CC2)cc2c(=O)n(C)c3ccccc3c21 returned Ecoli tolC 4.3.
For Cc1ccccc1C(=O)c1cccn1CC(=O)NCc1ccc2c(c1)OCO2 the results were PostGolgi yeast -3.6, PostGolgi ctrl 8.0, PLAP activator 0.7 and Ecoli WT expand 1.0.
For COc1ccc(OCC(=O)NNC(=O)c2ccccn2)cc1 the results were PostGolgi yeast 1.8, PostGolgi ctrl -8.1, PLAP activator 2.5* and Ecoli WT expand 35.0.
Screening COc1cccc(C2C3=C(N=C4SCC(=O)N42)c2ccccc2CC3)c1OC (stereo not drawn) returned PostGolgi yeast 22.5, Ecoli tolC 42.8, PostGolgi ctrl 40.4*, PLAP activator 1 and Ecoli WT expand -5.0.
CCN1CCN(c2nc(C)c3c(n2)CCCC3=O)CC1 was read as PostGolgi yeast 0.7, PostGolgi ctrl 4.1, PLAP activator 0.8 and Ecoli WT expand 2.0.
`O=C(NCc1ccc(C(F)(F)F)cc1)C1CC(c2c(Cl)cccc2Cl)=NO1` (stereo not drawn) gave PostGolgi yeast 5.7, PostGolgi ctrl 10.5, PLAP activator 0.9 and Ecoli WT expand 3.0.
`Cc1cc2c(ncn2C(C)C)c(N)c1C` gave PostGolgi yeast 8.2, PostGolgi ctrl 14.5, PLAP activator 1 and Ecoli WT expand -3.0.
Cc1ccccc1[C@@H]1C(C#N)=C(N)S[C@H]1C(=O)c1ccccc1 was read as PostGolgi yeast 5.0, PostGolgi ctrl 21.3, PLAP activator 0.7 and Ecoli WT expand 2.0.
Screening CCOC(=O)/C(N=Nc1ccc(F)cc1)=C(/O)c1ccc([N+](=O)[O-])cc1 returned PostGolgi yeast 5.3, PostGolgi ctrl 3.5, PLAP activator 0.7 and Ecoli WT expand -9.0.
